Test results from ChEMBL document CHEMBL3046702, “Herbicidal, plant growth inhibitory, and cytotoxic activities of bismuthines containing aromatic heterocycles” (J Agric Food Chem, 2003).
Calls of active or inactive are those of the source. No cut-off for these calls is given here.

Tests used:
Lactuca sativa [1] = assay: Herbicidal activity against Lactuca sativa var.Roman (lettuce) assessed as inhibition of seed germination after 48 hr; format: functional, organism-based; details: read-out: I50
Trifolium pratense [2] = assay: Herbicidal activity against Trifolium pratense var. Kenland (red clover) assessed as inhibition of seed respiration during germination after 72 hr by polarographic analysis; format: functional, organism-based; details: for IC50: read-out: I50
How it was run: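 Red clover seeds were exposed to the bismuthines during germination, with respiration followed over the imbibition time. Values were taken at 72 h as the concentration giving 50% inhibition of seed respiration, using means of three experiments.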

Trifolium pratense [3] = assay: Herbicidal activity against Trifolium pratense var. Kenland (red clover) assessed as inhibition of seed germination after 48 hr; format: functional, organism-based; details: read-out: I50
Phaseolus vulgaris [4] = assay: Herbicidal activity against Phaseolus vulgaris assessed as inhibition of seed respiration during germination; format: functional, organism-based; details: read-out: I50
Lolium multiflorum [5] = assay: Herbicidal activity against Lolium multiflorum var. Gulf (Italian ryegrass) assessed as inhibition of seed germination after 48 hr; format: functional, organism-based; details: read-out: I50
Artemia salina [6] = assay: Toxicity in Artemia salina (brine shrimp) larvae assessed as mortality; format: organism-based; details: in vivo
How it was run: (§1)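 Brine shrimp lethality test on *Artemia salina* larvae, run across several concentrations up to a top level of 1000 µM. Mortality was scored at each concentration, and LC50 values in µM were derived from the concentration–mortality data.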

Artemia salina [7] = assay: Toxicity in Artemia salina (brine shrimp) larvae assessed as mortality at 20 uM; format: organism-based; details: in vivo; how it was run: as §1
Phaseolus vulgaris [8] = assay: Herbicidal activity against Phaseolus vulgaris assessed as inhibition of mitochondrial oxygen uptake; format: functional, organism-based; details: read-out: I50
Artemia salina [9] = assay: Toxicity in Artemia salina (brine shrimp) larvae assessed as mortality at 500 to 1000 uM; format: organism-based; details: in vivo; how it was run: as §1
Artemia salina [10] = assay: Toxicity in Artemia salina (brine shrimp) larvae assessed as mortality at 100 uM; format: organism-based; details: in vivo; how it was run: as §1
Artemia salina [11] = assay: Toxicity in Artemia salina (brine shrimp) larvae assessed as mortality at 200 uM; format: organism-based; details: in vivo; how it was run: as §1
Lolium multiflorum [12] = assay: Herbicidal activity against Lolium multiflorum var. Gulf (Italian ryegrass) seedlings assessed as root length rate at 10 uM after 48 hr relative to control; format: functional, organism-based
How it was run: (§2)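 Italian ryegrass seedlings grown with 0, 0.5, 1, 3, 5, 7.5 or 10 µM of each bismuthine. Shoot and root lengths were measured at 48 h and expressed as a percentage of the average untreated control length.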

Lactuca sativa [13] = assay: Herbicidal activity against Lactuca sativa var.Roman (lettuce) seedlings assessed as root length at 10 uM after 120 hr (reference value: 18 to 19 mm); format: functional, organism-based
Lactuca sativa [14] = assay: Herbicidal activity against Lactuca sativa var.Roman (lettuce) seedlings assessed as seed germination rate at 10 uM after 48 hr relative to control; format: functional, organism-based
Lactuca sativa [15] = assay: Herbicidal activity against Lactuca sativa var.Roman (lettuce) seedlings assessed as shoot length at 10 uM after 120 hr (reference value: 27 to 31 mm); format: functional, organism-based
[16] = system: Radical scavenging activity; assay: Antioxidant activity assessed as DPPH free radical scavenging activity at 5 to 100 uM after 30 min by spectrophotometric analysis; format: functional
How it was run: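 DPPH reduction by the compounds was read spectrophotometrically at 517 nm after 30 min. 100% DMSO served as the blank and quercetin as the reference scavenger.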

Lactuca sativa [17] = assay: Herbicidal activity against Lactuca sativa var.Roman (lettuce) seedlings assessed as seed germination rate at 1 uM after 48 hr relative to control; format: functional, organism-based
Trifolium pratense [18] = assay: Herbicidal activity against Trifolium pratense var. Kenland (red clover) assessed as inhibition of seed germination at > 18.3 uM after 48 hr; format: functional, organism-based
Lactuca sativa [19] = assay: Herbicidal activity against Lactuca sativa var.Roman (lettuce) seedlings assessed as root length at 50 uM after 120 hr (reference value: 18 to 19 mm); format: functional, organism-based
Lactuca sativa [20] = assay: Herbicidal activity against Lactuca sativa var.Roman (lettuce) seedlings assessed as root length at 75 uM after 120 hr (reference value: 18 to 19 mm); format: functional, organism-based
Lolium multiflorum [21] = assay: Herbicidal activity against Lolium multiflorum var. Gulf (Italian ryegrass) seedlings assessed as root length rate at 1 uM after 48 hr relative to control; format: functional, organism-based; how it was run: as §2
Lolium multiflorum [22] = assay: Herbicidal activity against Lolium multiflorum var. Gulf (Italian ryegrass) seedlings assessed as root length rate at 3 uM after 48 hr relative to control; format: functional, organism-based; how it was run: as §2
Lactuca sativa [23] = assay: Herbicidal activity against Lactuca sativa var.Roman (lettuce) seedlings assessed as root length at 25 uM after 120 hr (reference value: 18 to 19 mm); format: functional, organism-based
Lactuca sativa [24] = assay: Herbicidal activity against Lactuca sativa var.Roman (lettuce) seedlings assessed as seed germination rate at 7.5 uM after 48 hr relative to control; format: functional, organism-based
Lolium multiflorum [25] = assay: Herbicidal activity against Lolium multiflorum var. Gulf (Italian ryegrass) seedlings assessed as shoot length rate at 3 uM after 48 hr relative to control; format: functional, organism-based; how it was run: as §2
Lolium multiflorum [26] = assay: Herbicidal activity against Lolium multiflorum var. Gulf (Italian ryegrass) seedlings assessed as shoot length rate at 0.5 uM after 48 hr relative to control; format: functional, organism-based; how it was run: as §2
Lolium multiflorum [27] = assay: Herbicidal activity against Lolium multiflorum var. Gulf (Italian ryegrass) seedlings assessed as root length rate at 5 uM after 48 hr relative to control; format: functional, organism-based; how it was run: as §2
Lactuca sativa [28] = assay: Herbicidal activity against Lactuca sativa var.Roman (lettuce) seedlings assessed as seed germination rate at 0.5 uM after 48 hr relative to control; format: functional, organism-based
Lolium multiflorum [29] = assay: Herbicidal activity against Lolium multiflorum var. Gulf (Italian ryegrass) seedlings assessed as shoot length rate at 5 uM after 48 hr relative to control; format: functional, organism-based; how it was run: as §2
Lolium multiflorum [30] = assay: Herbicidal activity against Lolium multiflorum var. Gulf (Italian ryegrass) seedlings assessed as shoot length rate at 1 uM after 48 hr relative to control; format: functional, organism-based; how it was run: as §2
Lactuca sativa [31] = assay: Herbicidal activity against Lactuca sativa var.Roman (lettuce) seedlings assessed as shoot length at 5 uM after 120 hr (reference value: 27 to 31 mm); format: functional, organism-based
Lolium multiflorum [32] = assay: Herbicidal activity against Lolium multiflorum var. Gulf (Italian ryegrass) assessed as inhibition of seed respiration during germination after 72 hr by polarographic analysis; format: functional, organism-based
Lactuca sativa [33] = assay: Herbicidal activity against Lactuca sativa var.Roman (lettuce) assessed as inhibition of seed germination at > 36.6 uM after 48 hr; format: functional, organism-based
Lactuca sativa [34] = assay: Herbicidal activity against Lactuca sativa var.Roman (lettuce) assessed as inhibition of seed germination at > 48.8 uM after 48 hr; format: functional, organism-based
[35] = system: Radical scavenging activity; assay: Antioxidant activity assessed as DPPH free radical scavenging activity at 5 to 100 uM after 30 min by TLC autographic assay; format: functional
Lactuca sativa [36] = assay: Herbicidal activity against Lactuca sativa var.Roman (lettuce) seedlings assessed as seed germination rate at 5 uM after 48 hr relative to control; format: functional, organism-based
Lolium multiflorum [37] = assay: Herbicidal activity against Lolium multiflorum var. Gulf (Italian ryegrass) seedlings assessed as shoot length rate at 10 uM after 48 hr relative to control; format: functional, organism-based; how it was run: as §2
Lactuca sativa [38] = assay: Herbicidal activity against Lactuca sativa var.Roman (lettuce) seedlings assessed as seed germination rate at 3 uM after 48 hr relative to control; format: functional, organism-based
Lactuca sativa [39] = assay: Herbicidal activity against Lactuca sativa var.Roman (lettuce) seedlings assessed as shoot length at 75 uM after 120 hr (reference value: 27 to 31 mm); format: functional, organism-based
Lolium multiflorum [40] = assay: Herbicidal activity against Lolium multiflorum var. Gulf (Italian ryegrass) seedlings assessed as shoot length rate at 7.5 uM after 48 hr relative to control; format: functional, organism-based; how it was run: as §2
Physalis ixocarpa = assay: Herbicidal activity against Physalis ixocarpa assessed as inhibition of seed respiration during germination after 72 hr by polarographic analysis; format: functional, organism-based
Lolium multiflorum [41] = assay: Herbicidal activity against Lolium multiflorum var. Gulf (Italian ryegrass) seedlings assessed as root length rate at 0.5 uM after 48 hr relative to control; format: functional, organism-based; how it was run: as §2
Lolium multiflorum [42] = assay: Herbicidal activity against Lolium multiflorum var. Gulf (Italian ryegrass) seedlings assessed as root length rate at 7.5 uM after 48 hr relative to control; format: functional, organism-based; how it was run: as §2
Lactuca sativa [43] = assay: Herbicidal activity against Lactuca sativa var.Roman (lettuce) seedlings assessed as root length at 5 uM after 120 hr (reference value: 18 to 19 mm); format: functional, organism-based
Lactuca sativa [44] = assay: Herbicidal activity against Lactuca sativa var.Roman (lettuce) seedlings assessed as shoot length at 25 uM after 120 hr (reference value: 27 to 31 mm); format: functional, organism-based
Lactuca sativa [45] = assay: Herbicidal activity against Lactuca sativa var.Roman (lettuce) seedlings assessed as inhibition of seed germination at 5 uM after 48 hr; format: functional, organism-based
Lactuca sativa [46] = assay: Herbicidal activity against Lactuca sativa var.Roman (lettuce) seedlings assessed as growth inhibition at 5 uM after 120 hr; format: functional, organism-based
Lactuca sativa [47] = assay: Herbicidal activity against Lactuca sativa var.Roman (lettuce) seedlings assessed as shoot length at 50 uM after 120 hr (reference value: 27 to 31 mm); format: functional, organism-based

TRIS(2-FURYL)BISMUTH [listing 1 of 2 here]
IC50 (Lactuca sativa [1]): 16.1 µM | IC50 (Trifolium pratense [2]): 6.3 µM | IC50 (Trifolium pratense [3]): 4.6 µM | IC50 (Phaseolus vulgaris [4]): 1.1 µM | IC50 (Lolium multiflorum [5]): 20 µM | LC50 (Artemia salina [6]): 99 µM | mortality (Artemia salina [7]): 12.28% | IC50 (Phaseolus vulgaris [8]): 10 µM | mortality (Artemia salina [9]): 100% | mortality (Artemia salina [10]): 50.9% | mortality (Artemia salina [11]): 68.96%

TRIS(2-FURYL)BISMUTH [listing 2 of 2 here]
Activity (Lolium multiflorum [12]): 30% | Activity (Lactuca sativa [13]): 7 mm | Activity (Lactuca sativa [14]): 35% | Activity (Lactuca sativa [15]): 11 mm | Activity [16]: Active | Activity (Lactuca sativa [17]): 95% | inhibition (Trifolium pratense [18]): 100% | Activity (Lactuca sativa [19]): 0 mm | Activity (Lactuca sativa [20]): 0 mm | Activity (Lolium multiflorum [21]): 70% | Activity (Lolium multiflorum [22]): 86% | Activity (Lactuca sativa [23]): 0 mm | Activity (Lactuca sativa [24]): 35% | Activity (Lolium multiflorum [25]): 79% | Activity (Lolium multiflorum [26]): 82% | inhibition (Trifolium pratense [2]): Dose-dependent effect | Activity (Lolium multiflorum [27]): 66% | Activity (Lactuca sativa [28]): 95% | Activity (Lolium multiflorum [29]): 55% | Activity (Lolium multiflorum [30]): 75% | Activity (Lactuca sativa [31]): 24 mm | inhibition (Lolium multiflorum [32]): inactive | inhibition (Lactuca sativa [33]): Active | inhibition (Lactuca sativa [34]): 100% | Activity [35]: Active | Activity (Lactuca sativa [36]): 70% | Activity (Lolium multiflorum [37]): 24% | Activity (Lactuca sativa [38]): 80% | Activity (Lactuca sativa [39]): 0 mm | Activity (Lolium multiflorum [40]): 53% | inhibition (Physalis ixocarpa): Active | Activity (Lolium multiflorum [41]): 78% | Activity (Lolium multiflorum [42]): 44% | Activity (Lactuca sativa [43]): 32 mm

TRIS(2-THIENYL)BISMUTH [listing 1 of 2 here]
IC50 (Lactuca sativa [1]): 49.7 µM | IC50 (Trifolium pratense [2]): 13.5 µM | IC50 (Trifolium pratense [3]): 12.4 µM | IC50 (Lolium multiflorum [5]): 36 µM | LC50 (Artemia salina [6]): > 1000 µM | IC50 (Phaseolus vulgaris [8]): 35 µM

TRIS(2-THIENYL)BISMUTH [listing 2 of 2 here]
Activity (Lactuca sativa [44]): 7 mm | Activity (Lolium multiflorum [12]): 30% | Activity (Lactuca sativa [13]): 5 mm | Activity (Lactuca sativa [14]): 60% | Activity (Lactuca sativa [15]): 9 mm | Activity [16]: Active | Activity (Lactuca sativa [17]): 90% | Activity (Lactuca sativa [19]): 2 mm | Activity (Lactuca sativa [20]): 0 mm | Activity (Lolium multiflorum [21]): 88% | Activity (Lolium multiflorum [22]): 52% | Activity (Lactuca sativa [23]): 3 mm | Activity (Lactuca sativa [24]): 70% | Activity (Lolium multiflorum [25]): 71% | Activity (Lolium multiflorum [26]): 84% | inhibition (Trifolium pratense [2]): Dose-dependent effect | Activity (Lolium multiflorum [27]): 76% | inhibition (Lactuca sativa [45]): Active | Activity (Lactuca sativa [28]): 90% | Activity (Lolium multiflorum [29]): 75% | Activity (Lolium multiflorum [30]): 82% | Activity (Lactuca sativa [31]): 33 mm | inhibition (Lolium multiflorum [32]): inactive | Activity [35]: inactive | Activity (Lactuca sativa [36]): 80% | Activity (Lolium multiflorum [37]): 37% | Activity (Lactuca sativa [38]): 85% | Activity (Lactuca sativa [39]): 0 mm | Activity (Lolium multiflorum [40]): 46% | inhibition (Physalis ixocarpa): Active | inhibition (Lactuca sativa [46]): 30% | Activity (Lactuca sativa [47]): 5 mm | Activity (Lolium multiflorum [41]): 70% | Activity (Lolium multiflorum [42]): 50% | Activity (Lactuca sativa [43]): 36 mm
